Measured values published in ChEMBL document CHEMBL1149110, “Identification of 2-[2-[2-(5-bromo-2- methoxyphenyl)-ethyl]-3-fluorophenyl]-4,5-dihydro-1H-imidazole (ML00253764), a small molecule melanocortin 4 receptor antagonist that effectively reduces tumor-induced weight loss in a mouse model” (J Med Chem, 2004).

Assays:
Melanocortin receptor 4 = Melanocortin receptor 4 (Mus musculus, UniProt P56450); assay: Competition binding affinity at mice melanocortin 4 receptor using [125I][NDP]-R-MSH as radioligand in a membrane filtration assay; assay type: cell membranes
Sequence of Melanocortin receptor 4 (P56450 whole entry): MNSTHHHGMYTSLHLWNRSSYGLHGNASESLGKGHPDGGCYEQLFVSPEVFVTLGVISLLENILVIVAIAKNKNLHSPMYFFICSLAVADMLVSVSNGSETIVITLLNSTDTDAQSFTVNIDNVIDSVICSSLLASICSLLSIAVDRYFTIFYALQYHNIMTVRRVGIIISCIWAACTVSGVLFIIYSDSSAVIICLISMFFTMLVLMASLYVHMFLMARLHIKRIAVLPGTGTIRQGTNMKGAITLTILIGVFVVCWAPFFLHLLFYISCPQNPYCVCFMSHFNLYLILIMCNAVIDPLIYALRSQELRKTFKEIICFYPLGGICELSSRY
Outline: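 Membrane filtration competition binding at MC4R with 125I-[NDP]-α-MSH as radioligand. Values are averages of at least three measurements, reported ± SD.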

Mus musculus = species: Mus musculus; assay: Functional antagonism measured by inhibition of cAMP production induced by [NDP]-R-MSH in a whole cell assay in mice
Outline: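 Whole-cell functional assay measuring inhibition of cAMP production stimulated by [NDP]-α-MSH. Values are averages of at least three measurements, reported ± SD.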

Structure (SMILES)	Ki (Melanocortin receptor 4) [nM]	IC50 (Mus musculus) [nM]
Clc1cc(CSc2ccccc2C2=NCCCN2)c(Cl)s1	2200	
Fc1cccc(F)c1CSc1ccccc1C1=NCCCN1	15800	
Fc1cccc(Cl)c1CSc1ccccc1C1=NCCCN1	2700	

Second part, the compound after the results:

Ki (Melanocortin receptor 4) [nM]	IC50 (Mus musculus) [nM]	Structure (SMILES)
220	280	COc1ccc(Br)cc1CCc1ccccc1C1=NCCCN1
160		COc1ccc(Br)cc1CCc1c(F)cccc1C1=NCCN1
67	270	COc1ccc(Br)cc1CSc1ccccc1C1=NCCCN1
39	450	COc1ccc(Br)cc1CCc1ccccc1C1=NCCN1
